Drawing on ChEMBL document CHEMBL2086264, this text covers inhibition, MIC90 and IC50 for seven compounds.

≈ marks a conversion by molar mass, not a printed value. Calls of active or inactive are those of the source. The calls are words filed in the database; no cut-off is given here.

Test [1] has as its system Bacillus anthracis. The experiment in a line: Inhibition of DNA synthesis in Bacillus anthracis sterne assessed as Inhibition of [3H]thymidine incorporation into DNA incubated for 15 mins prior to [3H]thymidine addition measured after 30 mins by scintillation counting. It counts as functional, organism-based.
Test [2] has as its system Bacillus anthracis. The experiment in a line: Inhibition of protein synthesis in Bacillus anthracis sterne assessed as Inhibition of [3H]amino acid incorporation into protein incubated for 15 mins prior to [3H]amino acid addition measured after 30 mins by scintillation counting. The test is classed as functional, organism-based.
In another test the test system is Enterococcus faecalis. The experiment in a line: Antibacterial activity against Enterococcus faecalis ATCC 33186 after overnight incubation by microbroth dilution assay. It counts as functional. In a few lines:
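CLSI microbroth dilution in Mueller-Hinton broth; compounds dissolved in DMSO, twofold serial dilutions giving final 200–0.0125 µg/mL. Inoculum from single colony grown at 37°C to mid-log (OD600 0.5), diluted to final OD600 0.0005 (~10^5 CFU/mL). Incubated overnight at 37°C; MIC = lowest concentration inhibiting 90% of visible growth.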
A general note: In broth dilution the organism is exposed to a series of concentrations in liquid medium.

In test [3] the test system is Bacillus anthracis. Briefly: Antibacterial activity against Bacillus anthracis after overnight incubation by microbroth dilution assay. It counts as functional.
For the next test, the system named is Bacillus subtilis. Briefly: Antibacterial activity against Bacillus subtilis ATCC 23857 after overnight incubation by microbroth dilution assay. It counts as functional. In a few lines: (§1)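 CLSI M7A7 microbroth dilution in Mueller-Hinton broth; S. pneumoniae broth given 5% lysed horse blood. DMSO stocks of 10 mg/mL; twofold dilutions to final 200–0.0125 µg/mL. Mid-log inoculum (OD600 0.5) diluted to final OD600 0.0005 (~10^5 CFU/mL). Overnight at 37°C; MIC is the lowest concentration inhibiting 90% of visible growth.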

Test [4] deals with Bacillus anthracis. The experiment in a line: Inhibition of RNA synthesis in Bacillus anthracis sterne assessed as Inhibition of [3H]uracil incorporation into RNA incubated for 15 mins prior to [3H]uracil addition measured after 30 mins by scintillation counting. The test is classed as functional, organism-based.
For the next test, the system named is Streptococcus pneumoniae. The experiment in a line: Antibacterial activity against Streptococcus pneumoniae R6 after overnight incubation by microbroth dilution assay. It counts as functional. In a few lines: as §1
Test [5] in a line: Inhibition of Staphylococcus aureus PlsY expressed in Escherichia coli FB23281 using [U-14C]glycerol-PO4 as substrate after 20 mins by scintillation counting. In a few lines:
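Membranes from E. coli FB23281 (ΔplsY) expressing S. aureus PlsY (SA1187), 4 µg per reaction. pH 7.4 buffer of 100 mM Tris–HCl, 150 mM NaCl, 1 mg/mL BSA and 5 mM Na3VO4, with 100 µM [U-14C]glycerol-PO4. Started with 16:0-PO4 (final 100 µM), 20 min at 37°C. Spotted on filter discs, washed in graded ice-cold TCA, scintillation counted.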

The test system of another test is Staphylococcus aureus. Briefly: Antibacterial activity against Staphylococcus aureus ATCC 29213 after overnight incubation by microbroth dilution assay. It counts as functional. An outline of the steps:
as §1

By MIC90 is commonly meant an inhibitory concentration at the 90% level, which refers to growth in some studies and to a panel of isolates in others. Low values mean higher susceptibility, high ones lower susceptibility. Usually IC50 stands for the concentration that inhibits the measured activity by half. The low end stands for greater potency in that assay, the high end for weaker potency in that assay. Consider `CCCCCCCCCCCCCCCC(=O)NS(=O)(=O)Oc1ccc2c(OS(N)(=O)=O)coc2c1`, for which the inhibition entry in the test with Bacillus anthracis [1], with Bacillus anthracis [2] and with Bacillus anthracis [4] was “Active” in each case. Further, the MIC90 against Enterococcus faecalis was 100 µg/mL (≈ 183 µM); against Bacillus anthracis [3], 3.13 µg/mL (≈ 5.73 µM); against Bacillus subtilis, 100 µg/mL (≈ 183 µM); against Streptococcus pneumoniae, 3.13 µg/mL (≈ 5.73 µM); in the test with Staphylococcus aureus it was 25 µg/mL (≈ 45.7 µM). In test [5], this compound gave an IC50 of 41 µM.

As to `CCCCCCCCCCCCCCCC(=O)NS(=O)(=O)Oc1ccc(OC)cc1`, the inhibition result in the test with Bacillus anthracis [1], with Bacillus anthracis [2] and in the test with Bacillus anthracis [4] was “Active” in each case. Besides, the MIC90 with Enterococcus faecalis is 3.12 µg/mL (≈ 7.06 µM); with Bacillus anthracis [3], 3.13 µg/mL (≈ 7.09 µM); against Bacillus subtilis, 3.12 µg/mL (≈ 7.06 µM); in the test with Streptococcus pneumoniae, 12.5 µg/mL (≈ 28.3 µM); in the test on Staphylococcus aureus, 12.5 µg/mL (≈ 28.3 µM). Also, the IC50 in test [5] was 8 µM.

In the case of `O=C(CCCCCCCCCCc1ccccc1)NS(=O)(=O)Oc1ccccc1`, the inhibition result with Bacillus anthracis [1], in the test with Bacillus anthracis [2] and with Bacillus anthracis [4] was “Active” each time. Also, the MIC90 in the test with Enterococcus faecalis turned out to be 12.5 µg/mL (≈ 29.9 µM); in the test with Bacillus anthracis [3], 3.13 µg/mL (≈ 7.5 µM); in the test with Bacillus subtilis, 100 µg/mL (≈ 239 µM); against Streptococcus pneumoniae it was 200 µg/mL (≈ 479 µM); with Staphylococcus aureus it was 6.25 µg/mL (≈ 15 µM). This compound showed an IC50 in test [5] of 8 µM.

Turning to `CCCCCCCCCCCCCCCC(=O)NS(=O)(=O)OC1CCCCC1` [CYCLOHEXYL PALMITOYLSULFAMATE], the inhibition result in the test with Bacillus anthracis [1], with Bacillus anthracis [2] and in the test on Bacillus anthracis [4] was “Active” throughout. In addition, the MIC90 is more than 200 µg/mL in the test on Enterococcus faecalis; 6.25 µg/mL (≈ 15 µM) in the test on Bacillus anthracis [3]; more than 200 µg/mL in the test on Bacillus subtilis; 100 µg/mL (≈ 239 µM) with Streptococcus pneumoniae; more than 200 µg/mL in the test with Staphylococcus aureus. The compound further returned an IC50 in test [5] of 5 µM.

As for `CCCCCCCCCCCCCCCC(=O)NS(=O)(=O)Oc1ccc(C)cc1`, the inhibition entry in the test with Bacillus anthracis [1], in the test with Bacillus anthracis [2] and in the test with Bacillus anthracis [4] was “Active” each time. Also, the MIC90 in the test on Enterococcus faecalis is 200 µg/mL (≈ 470 µM); in the test with Bacillus anthracis [3], 6.25 µg/mL (≈ 14.7 µM); in the test with Bacillus subtilis it was 200 µg/mL (≈ 470 µM); in the test with Streptococcus pneumoniae, more than 200 µg/mL; in the test with Staphylococcus aureus, more than 200 µg/mL. This compound returned an IC50 in [5] of 12 µM.

For the compound `CCCCCCCCCCCCCCCC(=O)NS(=O)(=O)Oc1ccc(CCNC(=O)OC(C)(C)C)cc1`, the inhibition result with Bacillus anthracis [1], in the test on Bacillus anthracis [2] and in the test on Bacillus anthracis [4] was “Active” in each case. Also, the MIC90 against Enterococcus faecalis was more than 200 µg/mL; against Bacillus anthracis [3] it was 1.56 µg/mL (≈ 2.81 µM); against Bacillus subtilis, more than 200 µg/mL; against Streptococcus pneumoniae, 3.13 µg/mL (≈ 5.64 µM); with Staphylococcus aureus, more than 200 µg/mL. Besides, the midpoint of inhibition in test [5], the IC50, lay at 22 µM.

On to `CCCCCCCCCCCCCCCC(=O)NS(=O)(=O)OC1CCCC1` [CYCLOPENTYL PALMITOYLSULFAMATE], for which the inhibition entry with Bacillus anthracis [1], in the test on Bacillus anthracis [2] and in the test with Bacillus anthracis [4] was “Active” each time. Moreover, the MIC90 with Enterococcus faecalis was more than 200 µg/mL; in the test on Bacillus anthracis [3] it was more than 100 µg/mL; in the test on Bacillus subtilis, more than 200 µg/mL; with Streptococcus pneumoniae, more than 200 µg/mL; in the test on Staphylococcus aureus it was more than 200 µg/mL. The compound further returned an IC50 in test [5] of more than 100 µM.
